According to ChEMBL document CHEMBL2203123, “Synthesis and biological evaluation of some hydrazone derivatives as new anticandidal and anticancer agents” (Eur J Med Chem, 2012):
In brackets after ≈: the same amount, converted by molar mass.

How the values were obtained:
Nakaseomyces glabratus [1] = assay: Antifungal activity against Candida glabrata Osmangazi University clinical isolate after 24 hrs by microdilution susceptibility assay; format: functional
Summary of the method: (§1)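 Broth microdilution in Mueller Hinton Broth, compounds from DMSO stocks diluted serially; inocula standardized to 10^6 CFU/mL (McFarland 0.5) from overnight MHB cultures. Plates held 37 °C for 24 h; MIC taken as first well without turbidity, aided by 1% tetrazolium violet added for 3 h at 37 °C. Ketoconazole reference.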

Nakaseomyces glabratus [2] = assay: Antifungal activity against Candida glabrata Anadolu University clinical isolate after 24 hrs by microdilution susceptibility assay; format: functional; summary of the method: as §1
Pichia kudriavzevii = assay: Antifungal activity against Candida krusei NRRL Y-7179 after 24 hrs by microdilution susceptibility assay; format: functional; settings: NRRL Y-7179, 24 h; summary of the method: as §1
A549 = assay: Cytotoxicity against human A549 cells after 24 hrs by XTT assay; format: functional, cell-based; settings: A549, 24 h
Summary of the method: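 A549 cells in RPMI 1640 with 10% fetal calf serum, penicillin/streptomycin, 37 °C, 5% CO2; 20,000 cells/well seeded, after 24 h exposed to compounds at 0.00316 µM-10 mM for 24 h. XTT mitochondrial activity read at 480 nm (reference 680 nm) after 3 h; % inhibition per concentration, IC50 by non-linear regression.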

Candida albicans [3] = assay: Antifungal activity against Candida albicans ATCC 10231 after 24 hrs by microdilution susceptibility assay; format: functional; settings: ATCC 10231, 24 h; summary of the method: as §1
Candida albicans [4] = assay: Antifungal activity against Candida albicans ATCC 90028 after 24 hrs by microdilution susceptibility assay; format: functional; settings: ATCC 90028, 24 h; summary of the method: as §1
Cyberlindnera jadinii = assay: Antifungal activity against Candida utilis NRRL Y-900 after 24 hrs by microdilution susceptibility assay; format: functional; settings: Williopsis jadinii, NRRL Y-900, 24 h; summary of the method: as §1
Candida parapsilosis = assay: Antifungal activity against Candida parapsilosis NRRL Y-12696 after 24 hrs by microdilution susceptibility assay; format: functional; settings: Lodderomyces parapsilosis, NRRL Y-12696, 24 h; summary of the method: as §1
Candida albicans [5] = assay: Antifungal activity against Candida albicans clinical isolate after 24 hrs by microdilution susceptibility assay; format: functional; summary of the method: as §1
NIH3T3 = assay: Cytotoxicity against mouse NIH/3T3 cells after 24 hrs by XTT assay; format: cell-based; settings: NIH3T3, 24 h
Summary of the method: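 Mouse NIH3T3 fibroblasts grown in DMEM with fetal calf serum, penicillin/streptomycin, 37 °C, 5% CO2; 20,000 cells/well, treated after 24 h with 0.00316 µM-10 mM compound for 24 h. Viability via XTT (3 h, OD 480 nm, reference 680 nm); % inhibition computed and IC50 fitted by non-linear regression.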

Structure (SMILES) | MIC (Nakaseomyces glabratus [1]) [µg/mL] | MIC (Nakaseomyces glabratus [2]) [µg/mL] | MIC (Pichia kudriavzevii) [µg/mL] | MIC (Candida albicans [3]) [µg/mL] | MIC (Candida albicans [4]) [µg/mL] | MIC (Cyberlindnera jadinii) [µg/mL] | MIC (Candida parapsilosis) [µg/mL] | MIC (Candida albicans [5]) [µg/mL] | IC50 (A549) [mM] | IC50 (NIH3T3) [mM]
Cn1nnnc1SCC(=O)N/N=C/c1ccccc1Br | > 8000 | > 8000 | > 8000 | > 8000 | > 8000 | > 8000 | > 8000 | > 8000 | 2 | 0.02
COc1ccccc1/C=N/NC(=O)CSc1nnnn1C | > 8000 | > 8000 | > 8000 | > 8000 | > 8000 | > 8000 | > 8000 | > 8000 | 7 | 3.16
COc1cccc(/C=N/NC(=O)CSc2nnnn2C)c1 | > 8000 | > 8000 | > 8000 | > 8000 | > 8000 | > 8000 | > 8000 | > 8000 | > 10 | 0.6
Cc1ccccc1/C=N/NC(=O)CSc1nnnn1C | > 8000 | > 8000 | > 8000 | > 8000 | > 8000 | > 8000 | > 8000 | > 8000 | > 10 | 6.32
Cc1cccc(/C=N/NC(=O)CSc2nnnn2C)c1 | > 8000 | > 8000 | > 8000 | > 8000 | > 8000 | > 8000 | > 8000 | > 8000 | 2 | 6.25
Cn1nnnc1SCC(=O)N/N=C/c1cccc(Cl)c1Cl | > 8000 | > 8000 | > 8000 | > 8000 | > 8000 | > 8000 | > 8000 | > 8000 | 0.632 | 0.52
Cn1nnnc1SCC(=O)N/N=C/c1ccc(Cl)cc1Cl | > 8000 | > 8000 | > 8000 | > 8000 | > 8000 | > 8000 | > 8000 | > 8000 | 0.5 | 2.14
Cn1nnnc1SCC(=O)N/N=C/c1c(Cl)cccc1Cl | > 8000 | > 8000 | > 8000 | > 8000 | > 8000 | > 8000 | > 8000 | > 8000 | 1 | > 10
C/C(=N\NC(=O)CSc1nnnn1C)c1ccccc1Cl | > 8000 | > 8000 | > 8000 | > 8000 | > 8000 | > 8000 | > 8000 | > 8000 | 6.32 | 6
C/C(=N\NC(=O)CSc1nnnn1C)c1cccc(Cl)c1 | > 8000 | > 8000 | > 8000 | > 8000 | > 8000 | > 8000 | > 8000 | > 8000 | > 10 | 3.4
C/C(=N\NC(=O)CSc1nnnn1C)c1cc(Cl)ccc1Cl | > 8000 | > 8000 | > 8000 | > 8000 | > 8000 | > 8000 | > 8000 | > 8000 | 1.5 | 1
Cn1nnnc1SCC(=O)N/N=C/c1ccc([N+](=O)[O-])cc1 | > 8000 | > 8000 | > 8000 | > 8000 | > 8000 | > 8000 | > 8000 | > 8000 | 0.632 | 9.3
Cc1ccc(/C=N/NC(=O)CSc2nnnn2C)cc1 | > 8000 | > 8000 | > 8000 | > 8000 | > 8000 | > 8000 | > 8000 | > 8000 | 3.16 | 3.16
Cn1nnnc1SCC(=O)N/N=C/c1ccc(F)cc1 | > 8000 | > 8000 | > 8000 | > 8000 | > 8000 | > 8000 | > 8000 | > 8000 | 3.16 | 10
Cn1nnnc1SCC(=O)N/N=C/c1ccc(Cl)cc1 | > 8000 | > 8000 | > 8000 | > 8000 | > 8000 | > 8000 | > 8000 | > 8000 | 0.1 | 2.1
Cn1nnnc1SCC(=O)N/N=C/c1ccc(Br)cc1 | > 8000 | > 8000 | > 8000 | > 8000 | > 8000 | > 8000 | > 8000 | > 8000 | > 10 | 10
CC(C)c1ccc(/C=N/NC(=O)CSc2nnnn2C)cc1 | > 8000 | > 8000 | > 8000 | > 8000 | > 8000 | > 8000 | > 8000 | > 8000 | 0.4 | 1.2
Cn1nnnc1SCC(=O)N/N=C/c1ccccc1Cl | > 8000 | > 8000 | > 8000 | > 8000 | > 8000 | > 8000 | > 8000 | > 8000 | 6.32 | > 10
CC(=O)N1CCN(c2ccc(OCC3COC(Cn4ccnc4)(c4ccc(Cl)cc4Cl)O3)cc2)CC1 (stereo not drawn) [KETOCONAZOLE] | 15 (≈ 0.0282 mM) | 1 (≈ 0.00188 mM) | 3 (≈ 0.00565 mM) | 15 (≈ 0.0282 mM) | 31 (≈ 0.0583 mM) | 15 (≈ 0.0282 mM) | 3 (≈ 0.00565 mM) | 3 (≈ 0.00565 mM) |  | 

More lines, main results first:

MIC (Nakaseomyces glabratus [1]) [µg/mL] | MIC (Nakaseomyces glabratus [2]) [µg/mL] | MIC (Pichia kudriavzevii) [µg/mL] | MIC (Candida albicans [3]) [µg/mL] | MIC (Candida albicans [4]) [µg/mL] | MIC (Cyberlindnera jadinii) [µg/mL] | MIC (Candida parapsilosis) [µg/mL] | MIC (Candida albicans [5]) [µg/mL] | Structure (SMILES) | IC50 (A549) [mM] | IC50 (NIH3T3) [mM]
> 8000 | > 8000 | > 8000 | > 8000 | > 8000 | > 8000 | > 8000 | > 8000 | Cn1nnnc1SCC(=O)N/N=C/c1cccc(Cl)c1 | 7.5 | 7.5
> 8000 | > 8000 | > 8000 | > 8000 | > 8000 | > 8000 | > 8000 | > 8000 | Cn1nnnc1SCC(=O)N/N=C/c1cccc(Br)c1 | 0.6 | 0.316
> 8000 | > 8000 | > 8000 | > 8000 | > 8000 | > 8000 | > 8000 | > 8000 | Cn1nnnc1SCC(=O)N/N=C/c1ccccc1O | > 10 | > 10
> 8000 | > 8000 | > 8000 | > 8000 | > 8000 | > 8000 | > 8000 | > 8000 | Cn1nnnc1SCC(=O)N/N=C/c1cccc(O)c1 | 4.5 | 3.16
> 8000 | > 8000 | > 8000 | > 8000 | > 8000 | > 8000 | > 8000 | > 8000 | C/C(=N\NC(=O)CSc1nnnn1C)c1ccc(Cl)cc1 | 6 | 0.1
> 8000 | > 8000 | > 8000 | > 8000 | > 8000 | > 8000 | > 8000 | > 8000 | C/C(=N\NC(=O)CSc1nnnn1C)c1ccc(Cl)cc1Cl | 0.8 | 1
> 8000 | > 8000 | > 8000 | > 8000 | > 8000 | > 8000 | > 8000 | > 8000 | Cn1nnnc1SCC(=O)N/N=C/c1ccccc1 | 3.16 | 9.7
> 8000 | > 8000 | > 8000 | > 8000 | > 8000 | > 8000 | > 8000 | > 8000 | Cn1nnnc1SCC(=O)N/N=C/c1ccc(C(F)(F)F)cc1 | 6.32 | > 10
> 8000 | > 8000 | > 8000 | > 8000 | > 8000 | > 8000 | > 8000 | > 8000 | Cn1nnnc1SCC(=O)N/N=C/c1cccc([N+](=O)[O-])c1 | > 10 | 2
> 8000 | > 8000 | > 8000 | > 8000 | > 8000 | > 8000 | > 8000 | > 8000 | Cn1nnnc1SCC(=O)N/N=C/c1cccc(F)c1 | 6.32 | 6.32
